Screens as filed in PubChem BioAssay.
The list is not random: actives were taken first. Their share in the collection is about 1.7%.
TPT1 inhibitor: inhibitors of Candida albicans tRNA 2'-phosphotransferase TPT1; inhibition, % at 5 µM; recombinant caTPT1, FP RNA substrate dephosphorylation; AID 1962; hit rate 0.81% among 300,000;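 active means inhibition above the mean of all tested compounds plus 3 SD, set per screening campaign, cut at about 24% in these data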
Rpn11 block: blocks the human proteasome subunit Rpn11; O00487; human 26S proteasome, Ub4-pepOG fluorescence polarization; 20S core pre-blocked with epoxomicin; inhibition, % at 20 µM; hit rate 0.59% among 360,000; AID 588493;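 active means inhibition at 20 µM, scaled to each plate's controls, above about 33%, limit read from the data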
CSN deneddyl inh: CSN deneddylation inhibition | hit rate 0.38% among 360,000 | Q92905 | Purified CSN, SCF-Nedd8-OG deneddylation, fluorescence polarization | inhibition, % at 12.5 µM;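 active means pattern-corrected inhibition above about 35%, with an unprinted fluorescence ratio check between 0.5 and 1.5, limit read from the data, passing the limit was not always enough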
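Schedule: reaction 90 min, room temperature / Assay system: HEK293T-derived human Csn5 enzyme / Input: Csn5 at 0.24 nM final / Measure: inhibition of Csn5 cleavage, % / Control set: substrate-only high control, full reaction low control / Technique: fluorescence polarization of the substrate / Buffer or medium: Tris/NaCl/DTT buffer, pH 7.5 / Reagent: SCFSkp2-Nedd8OG substrate at 10 nM final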
HNF4A DNA FP: change in binding of human HNF4 alpha to DNA | hit rate 0.3% among 360,000 | HNF4a-FITC DNA binding, fluorescence polarization, 1 h | activity change, % at 10 µM; in the data active means activity change above about 30%, passing the limit was not always enough
IDE act: IDE (human) activation, cell-based | HEK cells, FAbeta-B cleavage, fluorescence polarization; 0% vehicle, 100% cell-free pure enzyme wells | activation, % at 5.96 µM | hit rate 0.073% among 340,000 | AID 493087;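 active means activation above the mean of all tested compounds plus 3 SD, set per screening campaign, cut at about 17% in these data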
IDE inh: inhibitors of human insulin-degrading enzyme in cells; HEK cells, FAbetaB cleavage, fluorescence polarization; AID 434962; hit rate 0.41% among 320,000; inhibition, % at 5.59 µM;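 active means percent inhibition above the average of all tested compounds plus 3 SD, set per screening campaign, cut at about 16% in these data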;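 further: IDE supplied by intact live HEK cells; FP after avidin binding of uncleaved biotin substrate so inhibition keeps polarization high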
Rpn11 confirm: Rpn11 inhibition confirmation, single concentration; purified human 26S proteasome, Ub4-pepOG fluorescence polarization; proteasome pretreated with epoxomicin; AID 602318; hit rate 29% among 1,900; shares compounds with Rpn11 block; inhibition, % at 20 µM
MMP-2 inh: blocks human MMP-2, flagging nonselective RPN11 hits | shares compounds with Rpn11 block | recombinant MMP-2, FRET peptide cleavage fluorescence | inhibition, % at 20 µM | hit rate 4% among 1,900;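 further: human MMP-2 activated beforehand with APMA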
Thrombin inh: thrombin (bovine) inhibition counter-screen. bovine thrombin cleavage of Ub4-pepOG, fluorescence polarization. shares compounds with Rpn11 block. hit rate 13% among 1,900. inhibition, % at 20 µM;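 active means mean inhibition at least 40% at 20 µM, or signal 3 deviations below plate average, so some actives read negative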
Target sequence (P00735 whole entry, looked up): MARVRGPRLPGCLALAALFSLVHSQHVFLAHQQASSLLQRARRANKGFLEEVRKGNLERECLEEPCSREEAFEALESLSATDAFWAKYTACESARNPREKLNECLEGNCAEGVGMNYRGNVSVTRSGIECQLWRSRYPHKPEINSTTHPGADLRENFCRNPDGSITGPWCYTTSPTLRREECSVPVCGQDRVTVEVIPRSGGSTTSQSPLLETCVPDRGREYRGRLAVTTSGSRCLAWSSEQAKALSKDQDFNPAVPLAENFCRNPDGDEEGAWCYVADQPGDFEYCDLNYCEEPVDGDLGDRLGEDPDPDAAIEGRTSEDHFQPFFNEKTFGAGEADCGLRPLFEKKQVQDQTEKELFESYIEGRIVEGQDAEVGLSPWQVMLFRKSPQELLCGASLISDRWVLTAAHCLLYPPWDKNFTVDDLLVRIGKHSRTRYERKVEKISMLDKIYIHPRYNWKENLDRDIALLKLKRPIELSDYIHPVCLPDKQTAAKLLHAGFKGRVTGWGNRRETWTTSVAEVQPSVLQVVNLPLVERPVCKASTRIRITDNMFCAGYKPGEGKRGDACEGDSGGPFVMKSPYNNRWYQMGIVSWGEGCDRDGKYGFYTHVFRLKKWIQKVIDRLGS
Of the large screens only hits and unclear results are named; the others gave an inactive call (follow-up assays come after a bar, where shown). Unless noted, no stated cut-off is given here; in the data, active means inhibition above about 40%; inactive means the rest.

c1ccc(-n2nnnc2Sc2ncnc3sc4c(c23)CCCC4)cc1	Rpn11 block 47 | Rpn11 confirm inactive | MMP-2 inh inactive | Thrombin inh inactive
COc1ccccc1NS(=O)(=O)c1cc(N=N/C(C(=O)Nc2ccc(Cl)cc2)=C(/C)O)ccc1C	Rpn11 block 42 (no result: TPT1 inhibitor) | Rpn11 confirm inactive | MMP-2 inh inactive | Thrombin inh inactive
COc1ccc([C@H]2N[C@]3(CCCN(CC4CCCCC4)C3=O)[C@H]3C(=O)N(Cc4ccccc4)C(=O)[C@@H]23)cc1	none (no result: TPT1 inhibitor, IDE act, IDE inh)
CCOc1cc(/C=C2\SC(N)=NC2=O)ccc1O	Rpn11 block 43 | Rpn11 confirm inactive | MMP-2 inh inactive | Thrombin inh inactive
COc1ccc(-n2c(N)c(C(=O)Nc3c(C)n(C)n(-c4ccccc4)c3=O)c3nc4ccccc4nc32)cc1	Rpn11 block 88 | Rpn11 confirm inactive | MMP-2 inh inactive | Thrombin inh inactive
COCCNc1nc(NCCCN2CCCC2=O)c2sccc2n1	none (no result: TPT1 inhibitor, IDE act, IDE inh)
COc1cccc(C(=O)NCC(=O)N/N=C/c2c(C)[nH]c3ccccc23)c1	none
COc1ccc(CN2C(=O)c3cccnc3C2Nc2cc(Cl)c(OC)cc2OC)cc1 (stereo not given)	none
CCC[C@H]1NC(=O)[C@H](C)N(C)C(=O)C(C)(C)C(=O)C(C)NC(=O)[C@H](Cc2ccc(OC)cc2)N(C)C(=O)[C@H](C(C)C)N(C)C(=O)CNC(=O)[C@H](CC(C)C)N(C)C(=O)CNC(=O)[C@H]([C@@H](C)CC)OC(=O)[C@H]1C (stereo not given in full)	none (no result: TPT1 inhibitor, Rpn11 block, CSN deneddyl inh, HNF4A DNA FP, IDE act)
CCC(c1nnc(SCc2nc3ccccc3s2)n1Cc1ccccc1)N(C)C (stereo not given)	none
CCOC(=O)c1c(NC(C)=O)sc2c1CCN(Cc1ccccc1)C2	none
COc1ccc(S(=O)(=O)N[C@H]2CC[C@H](CCNC(=O)c3ccccc3F)O[C@@H]2CO)cc1	none (no result: TPT1 inhibitor, Rpn11 block, IDE act, IDE inh)
CNC(=O)C[C@@H]1C(=O)N(C2CCCCC2)CC1(C)C	none (no result: TPT1 inhibitor, IDE act, IDE inh)
CC(=O)O[C@H]1[C@@H](O)[C@H](O)[C@H](Oc2c(O)c(C)c3c4c2[C@@H](C)CC[C@@H]4[C@@H](C)C[C@@H]3C=C(C)C)O[C@H]1C	none (no result: TPT1 inhibitor, IDE act, IDE inh)
COc1cc(/C=N/NC(=O)c2cc3ccccc3cc2O)ccc1OCCN1CCCCC1	Rpn11 block 63.9 | Rpn11 confirm inactive | MMP-2 inh inactive | Thrombin inh inactive
O=C1CS(=O)(=O)N(Cc2ccccc2F)c2ccc(Br)cc21	Rpn11 block 50 (no result: TPT1 inhibitor, IDE inh) | Rpn11 confirm inactive | MMP-2 inh inactive | Thrombin inh inactive
Nc1ccn(C(C=O)CC(C=O)CO)c(=O)n1 (stereo not given)	none (no result: TPT1 inhibitor, IDE act, IDE inh)
CCOC(=O)c1nnn2c1nc(SCC(C)=O)c1ccccc12	none (no result: IDE act)
C#CCOCCOCCOCCNc1nc(N2CCN(C(=O)CCCCCCCCCCNC(=O)Cn3cc(C[C@@H](C)O)nn3)CC2)nc(N2CCN(C(=O)CCCCCCCCCCNC(=O)[C@@H](CCC(=O)O)n3cc(CCCCCN)nn3)CC2)n1	none
COc1cc(/C=C2\SC(=Nc3ccc(O)cc3)NC2=O)cc(OC)c1OC	none (no result: Rpn11 block, CSN deneddyl inh, HNF4A DNA FP, IDE act)
Cc1cc(Cl)ccc1C(O)c1ncc(-c2ccc(F)cc2)[nH]1 (stereo not given)	none (no result: TPT1 inhibitor, IDE act, IDE inh)
O=C(O)c1cc(-c2ccc(/C=N/Nc3ccc([N+](=O)[O-])cn3)o2)ccc1Cl	Rpn11 block 75.5 (no result: TPT1 inhibitor, IDE inh) | Rpn11 confirm inactive | MMP-2 inh inactive | Thrombin inh inactive
CCOC(=O)C1=C(C)Nc2sc(C(=O)c3ccc(C)cc3)c(N)c2C1c1ccc(C(=O)OC)cc1 (stereo not given)	Rpn11 block 40.8 | Rpn11 confirm inactive | MMP-2 inh 40.8 | Thrombin inh inactive
O=C(CSc1nnc(-c2ccco2)o1)c1ccc([N+](=O)[O-])cc1	Rpn11 block 36.2 (no result: IDE act) | Rpn11 confirm inactive | MMP-2 inh inactive | Thrombin inh inactive
Clc1ccc(CN2CCC(c3nc4ccc(Cl)cc4[nH]3)CC2)cc1	Rpn11 block 55 | Rpn11 confirm inactive | MMP-2 inh inactive | Thrombin inh inactive
O=C(CN1CCN(c2ccccn2)CC1)Nc1ccccc1	none
Cc1ccc(F)cc1C(=O)N1CCOCC1c1cc(C(=O)Nc2ccccc2)no1 (stereo not given)	none (no result: TPT1 inhibitor, IDE act, IDE inh)
Fc1ccccc1NC(=S)NN(Cc1ccccc1)c1ccccc1	Rpn11 block 111, HNF4A DNA FP 38 | Rpn11 confirm inactive | MMP-2 inh 46 | Thrombin inh inactive
N#Cc1ccccc1OCC(=O)Nc1c(C(=O)C2CC2)oc2ccccc12	Rpn11 block 127.6 | Rpn11 confirm inactive | MMP-2 inh inactive | Thrombin inh inactive
CC1(C)NC(=O)N(CC(O)COc2cc3ccccc3cc2C(=O)N2CCCCC2)C1=O (stereo not given)	Rpn11 block 67.4 | Rpn11 confirm inactive | MMP-2 inh inactive | Thrombin inh inactive
Cc1csc(=O)n1CC(=O)OCC(=O)Nc1ccc(F)c(F)c1F	none (no result: TPT1 inhibitor, IDE act, IDE inh)
CCCC#Cc1ccc2c(c1)O[C@H](CN(C)C(=O)CC1CC1)[C@H](C)CN([C@@H](C)CO)S2(=O)=O	none (no result: TPT1 inhibitor, IDE act, IDE inh)
C#CCNC(=O)c1csc([C@@H]2O[C@H](CO)[C@@H](O)[C@H]2O)n1	none (no result: TPT1 inhibitor, IDE act, IDE inh)
Clc1cccc(CNc2nc(-c3cccnc3)nc3ccccc23)c1	Rpn11 block 53.9 (no result: TPT1 inhibitor, IDE inh) | Rpn11 confirm inactive | MMP-2 inh inactive | Thrombin inh inactive
Cc1cc(C)n2nc(Sc3ncccc3[N+](=O)[O-])nc2n1	Rpn11 block 42.6 (no result: IDE act) | Rpn11 confirm inactive | MMP-2 inh inactive | Thrombin inh inactive
O=C(CN1CCCC1)Nc1c(C(=O)C2CC2)oc2ccccc12	none
Cc1cc(C)c2cc3c(N)c(C(=O)Nc4c(C)[nH]c(=O)[nH]c4=O)sc3nc2c1	TPT1 inhibitor 48, Rpn11 block 46 | Rpn11 confirm 122 | MMP-2 inh inactive | Thrombin inh inactive
